Experiments:
Assay type in all cases: functional
HOP-62 = assay: Cytotoxicity against human HOP62 cells at 10^-7 M after 48 hrs by SRB assay; settings: HOP-62, 48 h, read-out: GI
HT-29 = assay: Cytotoxicity against human HT-29 cells at 10^-8 M after 48 hrs by SRB assay; settings: HT-29, 48 h, read-out: GI
[1] = Cytotoxicity against human OVCAR4 cells at 10^-7 M after 48 hrs by SRB assay; settings: OVCAR-4, 48 h, read-out: GI
OVCAR-8 [2] = assay: Cytotoxicity against human OVCAR8 cells after 48 hrs by SRB assay; settings: OVCAR-8, 48 h
COLO 205 = assay: Cytotoxicity against human COLO205 cells at 10^-8 M after 48 hrs by SRB assay; settings: COLO 205, 48 h, read-out: GI
OVCAR-3 = assay: Cytotoxicity against human OVCAR3 cells at 10^-8 M after 48 hrs by SRB assay; settings: OVCAR-3, 48 h, read-out: GI
NCI-H460 = assay: Cytotoxicity against human NCI-H460 cells at 10^-7 M after 48 hrs by SRB assay; settings: NCI-H460, 48 h, read-out: GI
SF-539 [3] = assay: Cytotoxicity against human SF539 cells at 10^-7 M after 48 hrs by SRB assay; settings: SF-539, 48 h, read-out: GI
[4] = Cytotoxicity against human UACC257 cells at 10^-8 M after 48 hrs by SRB assay; settings: UACC-257, 48 h, read-out: GI
SF-539 [5] = assay: Cytotoxicity against human SF539 cells at 10^-8 M after 48 hrs by SRB assay; settings: SF-539, 48 h, read-out: GI
SF-295 [6] = assay: Cytotoxicity against human SF295 cells at 10^-8 M after 48 hrs by SRB assay; settings: SF-295, 48 h, read-out: GI
SR = assay: Cytotoxicity against human SR cells at 10^-7 M after 48 hrs by SRB assay; settings: read-out: GI
HCT-116 = assay: Cytotoxicity against human HCT116 cells at 10^-7 M after 48 hrs by SRB assay; settings: HCT-116, 48 h, read-out: GI
[7] = Cytotoxicity against human OVCAR5 cells at 10^-8 M after 48 hrs by SRB assay; settings: OVCAR-5, 48 h, read-out: GI
MOLT-4 [8] = assay: Cytotoxicity against human MOLT4 cells at 10^-7 M after 48 hrs by SRB assay; settings: MOLT-4, 48 h, read-out: GI
K562 = assay: Cytotoxicity against human K562 cells at 10^-6 M after 48 hrs by SRB assay; settings: K562, 48 h, read-out: GI
OVCAR-8 [9] = assay: Cytotoxicity against human OVCAR8 cells at 10^-8 M after 48 hrs by SRB assay; settings: OVCAR-8, 48 h, read-out: GI
RPMI-8226 = assay: Cytotoxicity against human RPMI8226 cells at 10^-8 M after 48 hrs by SRB assay; settings: RPMI-8226, 48 h, read-out: GI
[10] = Cytotoxicity against human UACC257 cells at 10^-7 M after 48 hrs by SRB assay; settings: UACC-257, 48 h, read-out: GI
BT-549 = assay: Cytotoxicity against human BT549 cells at 10^-7 M after 48 hrs by SRB assay; settings: BT-549, 48 h, read-out: GI
[11] = Cytotoxicity against human Hs578T cells at 10^-7 M after 48 hrs by SRB assay; settings: Hs-578T, read-out: GI
MOLT-4 [12] = assay: Cytotoxicity against human MOLT4 cells at 10^-8 M after 48 hrs by SRB assay; settings: MOLT-4, 48 h, read-out: GI
RXF 393 = assay: Cytotoxicity against human RXF393 cells at 10^-8 M after 48 hrs by SRB assay; settings: RXF 393, 48 h, read-out: GI
SF-295 [13] = assay: Cytotoxicity against human SF295 cells at 10^-7 M after 48 hrs by SRB assay; settings: SF-295, 48 h, read-out: GI
HL-60(TB) = assay: Cytotoxicity against human HL-60(TB) cells at 10^-8 M after 48 hrs by SRB assay; settings: HL-60, 48 h, read-out: GI
Outline: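 NCI 60-human-tumour-cell-line screen run over a 5-log dose range (100, 10, 1, 0.1 and 0.01 µM). Cells were exposed to drug for 48 h. Growth was estimated by sulforhodamine B protein staining. Values are percent growth inhibition at each concentration, relative to untreated control cells.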

ACHN = assay: Cytotoxicity against human ACHN cells at 10^-7 M after 48 hrs by SRB assay; settings: read-out: GI
MCF7 = assay: Cytotoxicity against human MCF7 cells at 10^-7 M after 48 hrs by SRB assay; settings: MCF7, 48 h, read-out: GI
SF-268 = assay: Cytotoxicity against human SF268 cells at 10^-7 M after 48 hrs by SRB assay; settings: SF-268, 48 h, read-out: GI
A549 [14] = assay: Cytotoxicity against human A549 cells at 10^-8 M after 48 hrs by SRB assay; settings: A549, 48 h, read-out: GI
SNB-19 = assay: Cytotoxicity against human SNB19 cells at 10^-8 M after 48 hrs by SRB assay; settings: SNB-19, 48 h, read-out: GI
[15] = Cytotoxicity against human UO31 cells at 10^-7 M after 48 hrs by SRB assay; settings: UO-31, 48 h, read-out: GI
[16] = Cytotoxicity against human UO31 cells at 10^-8 M after 48 hrs by SRB assay; settings: UO-31, 48 h, read-out: GI
NCI-H522 = assay: Cytotoxicity against human NCI-H522 cells at 10^-7 M after 48 hrs by SRB assay; settings: NCI-H522, 48 h, read-out: GI
SK-MEL-28 = assay: Cytotoxicity against human SK-MEL-28 cells at 10^-8 M after 48 hrs by SRB assay; settings: SK-MEL-28, 48 h, read-out: GI
SNB-75 = assay: Cytotoxicity against human SNB75 cells at 10^-7 M after 48 hrs by SRB assay; settings: SNB-75, 48 h, read-out: GI
NCI-H23 = assay: Cytotoxicity against human NCI-H23 cells at 10^-7 M after 48 hrs by SRB assay; settings: NCI-H23, 48 h, read-out: GI
DU-145 = assay: Cytotoxicity against human DU145 cells at 10^-8 M after 48 hrs by SRB assay; settings: DU-145, 48 h, read-out: GI
[17] = Cytotoxicity against human EKVX cells at 10^-7 M after 48 hrs by SRB assay; settings: read-out: GI
A549 [18] = assay: Cytotoxicity against human A549 cells at 10^-7 M after 48 hrs by SRB assay; settings: A549, 48 h, read-out: GI
MDA-MB-231 = assay: Cytotoxicity against human MDA-MB-231 cells at 10^-8 M after 48 hrs by SRB assay; settings: MDA-MB-231, 48 h, read-out: GI
OVCAR-8 [19] = assay: Cytotoxicity against human OVCAR8 cells at 10^-7 M after 48 hrs by SRB assay; settings: OVCAR-8, 48 h, read-out: GI
Malme-3M = assay: Cytotoxicity against human MALME-3M cells at 10^-6 M after 48 hrs by SRB assay; settings: read-out: GI

Question: Which inhibition of growth at 0.1 µM (HOP-62) does the source give for `CCN(Cc1nc2cc(C(F)(F)F)ccc2nc1-c1ccccc1)c1ccc(OC)c(OC)c1` here?
Answer: The inhibition of growth at 0.1 µM was less than 40%.

Question: What about the inhibition of growth at 0.01 µM (HT-29) of the same compound?
Answer: The inhibition of growth at 0.01 µM was less than 40%.

Question: What about the inhibition of growth at 0.1 µM [1] of the same compound?
Answer: The inhibition of growth at 0.1 µM was less than 40%.

Question: What about the GI50 (OVCAR-8 [2]) of the same compound?
Answer: The GI50 was 1.51 µM.

Question: What about the inhibition of growth at 0.01 µM (COLO 205) of the same compound?
Answer: Its inhibition of growth at 0.01 µM is less than 40%.

Question: What about the inhibition of growth at 0.01 µM (OVCAR-3) of the same compound?
Answer: Its inhibition of growth at 0.01 µM is less than 40%.

Question: What about the inhibition of growth at 0.1 µM (NCI-H460) of the same compound?
Answer: Its inhibition of growth at 0.1 µM is less than 40%.

Question: What about the inhibition of growth at 0.1 µM (SF-539 [3]) of the same compound?
Answer: The inhibition of growth at 0.1 µM was less than 40%.

Question: What about the inhibition of growth at 0.01 µM [4] of the same compound?
Answer: The inhibition of growth at 0.01 µM was 39%.

Question: And the inhibition of growth at 0.01 µM (SF-539 [5])?
Answer: The inhibition of growth at 0.01 µM was less than 40%.

Question: And the inhibition of growth at 0.01 µM (SF-295 [6])?
Answer: Its inhibition of growth at 0.01 µM is less than 40%.

Question: And the inhibition of growth at 0.1 µM (SR)?
Answer: The inhibition of growth at 0.1 µM was less than 40%.

Question: What about the inhibition of growth at 0.1 µM (HCT-116) of the same compound?
Answer: The inhibition of growth at 0.1 µM was less than 40%.

Question: And the inhibition of growth at 0.01 µM [7]?
Answer: Its inhibition of growth at 0.01 µM is less than 40%.

Question: What about the inhibition of growth at 0.1 µM (MOLT-4 [8]) of the same compound?
Answer: Its inhibition of growth at 0.1 µM is less than 40%.

Question: And the inhibition of growth at 1 µM (K562)?
Answer: The inhibition of growth at 1 µM was less than 40%.

Question: And the inhibition of growth at 0.01 µM (OVCAR-8 [9])?
Answer: Its inhibition of growth at 0.01 µM is 11%.

Question: What about the inhibition of growth at 0.01 µM (RPMI-8226) of the same compound?
Answer: Its inhibition of growth at 0.01 µM is less than 40%.

Question: What about the inhibition of growth at 0.1 µM [10] of the same compound?
Answer: The inhibition of growth at 0.1 µM was 67%.

Question: What about the inhibition of growth at 0.1 µM (BT-549) of the same compound?
Answer: Its inhibition of growth at 0.1 µM is less than 40%.

Question: What about the inhibition of growth at 0.1 µM [11] of the same compound?
Answer: The inhibition of growth at 0.1 µM was less than 40%.

Question: And the inhibition of growth at 0.01 µM (MOLT-4 [12])?
Answer: The inhibition of growth at 0.01 µM was less than 40%.

Question: And the inhibition of growth at 0.01 µM (RXF 393)?
Answer: Its inhibition of growth at 0.01 µM is 22%.

Question: What about the inhibition of growth at 0.1 µM (SF-295 [13]) of the same compound?
Answer: Its inhibition of growth at 0.1 µM is less than 40%.

Question: What about the inhibition of growth at 0.01 µM (HL-60(TB)) of the same compound?
Answer: Its inhibition of growth at 0.01 µM is less than 40%.

Question: And the inhibition of growth at 0.1 µM (ACHN)?
Answer: The inhibition of growth at 0.1 µM was less than 40%.

Question: And the inhibition of growth at 0.1 µM (MCF7)?
Answer: Its inhibition of growth at 0.1 µM is less than 40%.

Question: What about the inhibition of growth at 0.1 µM (SF-268) of the same compound?
Answer: The inhibition of growth at 0.1 µM was less than 40%.

Question: What about the inhibition of growth at 0.01 µM (A549 [14]) of the same compound?
Answer: Its inhibition of growth at 0.01 µM is 19%.

Question: And the inhibition of growth at 0.01 µM (SNB-19)?
Answer: Its inhibition of growth at 0.01 µM is less than 40%.

Question: And the inhibition of growth at 0.1 µM [15]?
Answer: Its inhibition of growth at 0.1 µM is less than 40%.

Question: And the inhibition of growth at 0.01 µM [16]?
Answer: Its inhibition of growth at 0.01 µM is less than 40%.

Question: What about the inhibition of growth at 0.1 µM (NCI-H522) of the same compound?
Answer: The inhibition of growth at 0.1 µM was less than 40%.

Question: What about the inhibition of growth at 0.01 µM (SK-MEL-28) of the same compound?
Answer: The inhibition of growth at 0.01 µM was less than 40%.

Question: What about the inhibition of growth at 0.1 µM (SNB-75) of the same compound?
Answer: The inhibition of growth at 0.1 µM was less than 40%.

Question: What about the inhibition of growth at 0.1 µM (NCI-H23) of the same compound?
Answer: The inhibition of growth at 0.1 µM was less than 40%.

Question: And the inhibition of growth at 0.01 µM (DU-145)?
Answer: Its inhibition of growth at 0.01 µM is less than 40%.

Question: And the inhibition of growth at 0.1 µM [17]?
Answer: Its inhibition of growth at 0.1 µM is less than 40%.

Question: And the inhibition of growth at 0.1 µM (A549 [18])?
Answer: The inhibition of growth at 0.1 µM was 42%.

Question: And the inhibition of growth at 0.01 µM (MDA-MB-231)?
Answer: The inhibition of growth at 0.01 µM was less than 40%.

Question: What about the inhibition of growth at 0.1 µM (OVCAR-8 [19]) of the same compound?
Answer: The inhibition of growth at 0.1 µM was 25%.

Question: With `C#CCN(Cc1nc2cc(C(F)(F)F)ccc2nc1-c1ccccc1)c1ccc(C)cc1` as the compound, how does the inhibition of growth at 1 µM (Malme-3M) read?
Answer: Its inhibition of growth at 1 µM is less than 40%.

— ChEMBL document CHEMBL3120154, “2-[N-Alkyl(R-phenyl)-aminomethyl]-3-phenyl-7-trifluoromethylquinoxalines as anticancer agents inhibitors of folate enzymes” (Eur J Med Chem, 2014)
